In data set [1] the test system is Human immunodeficiency virus 1. Kind of data set: Antiviral activity against HIV1 NL4-3 infected in human MT4 cells assessed as reduction in viral replication measured on day 3 post infection by luciferase reporter gene assay. It counts as functional, organism-based.
The test system of another data set is MT4. Description: Cytotoxicity against human MT4 cells assessed as reduction in cell viability after 3 days by CytoTox-Glo assay. Format: cell-based. Particulars: mt4, 72 h. The method, boiled down:
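MT4 cells were cultured with various compound concentrations for 3 days. Viability was read by the CytoTox-Glo assay following the manufacturer's protocol. CC50 is the concentration giving a 50% reduction in cell viability.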

A short description of data set [2]: Selectivity index, ratio of CC50 for human MT4 cells to EC50 for HIV1 NL4-3 infected in human MT4 cells. It counts as toxicity, cell-based. Particulars: read-out: Ratio CC50/EC50.
Setting [3] is: Human immunodeficiency virus 1, NL4-3, MT4, 72 h.

On to `COc1cc(/C=C/C(=O)O)ccc1O` [FERULATE], for which the half-maximal effective concentration (EC50) in data set [1] (setting [3]) was above 10 µM. The CC50 with MT4 was above 10 µM.
For `COc1cc(/C=C/C(=O)OCCCc2ccc(O[C@H](COC(=O)/C=C/c3ccc(O)c(OC)c3)[C@@H](OC)c3ccc(O)c(OC)c3)c(OC)c2)ccc1O` (stereo in doubt; 1b), the EC50 in data set [1] (setting [3]) came to 5.3 µM. For the same compound, in the data set with MT4 (72 h), the CC50 came to 17 µM. Besides, the selectivity ratio in data set [2] is 3.2.
As to `COc1cc(/C=C/C(=O)OCCCc2ccc(O[C@@H](COC(=O)/C=C/c3ccc(O)c(OC)c3)[C@H](OC)c3ccc(O)c(OC)c3)c(OC)c2)ccc1O` (stereo in doubt; 1a), the EC50 in data set [1] (setting [3]) was determined as 6.3 µM. In the data set with MT4 (72 h), the cytotoxic concentration (CC50) is 21 µM. In addition, the selectivity ratio in data set [2] was determined as 3.3.
Take `CCOC(=O)/C=C/c1ccc(O)c(OC)c1` [ETHYL FERULATE]: the EC50 in data set [1] (setting [3]) is above 10 µM. For the same compound, the CC50 with MT4 is above 10 µM.
Regarding `COc1cc(/C=C/C(=O)OCCCc2ccc(O[C@H](COC(=O)/C=C/c3ccc(O)c(OC)c3)[C@@H](OC)c3ccc(O)c(OC)c3)c(OC)c2)ccc1O` (stereo in doubt; 2a), the EC50 in data set [1] (mt4) was above 10 µM.
For `Cc1cn([C@H]2C[C@H](N=[N+]=[N-])[C@@H](CO)O2)c(=O)[nH]c1=O` [ZIDOVUDINE], the CC50 in the data set on MT4 is above 0.1 µM.
